Experimental findings from ChEMBL document CHEMBL4390639, “Design, Synthesis, and Biological Evaluation of Novel Allosteric Protein Disulfide Isomerase Inhibitors” (J Med Chem, 2019) are described below.

Usually IC50 stands for the point on the concentration scale where inhibition reaches its midpoint. Broadly, the ΔTm is the change in melting temperature against a reference sample.

Each structure is given as a SMILES string. Calls of active or inactive are those of the source. The calls are words filed in the database; no cut-off is given here. A value given as a limit tells only on which side of the number the result lay.

Experiment [1] deals with T1, Protein disulfide-isomerase (Homo sapiens, UniProt P07237). The experiment in a line: Inhibition of recombinant human N-terminal His-tagged PDI expressed in Escherichia coli BL21 (DE3) pLysS assessed as reduction in enzyme-mediated bovine insulin aggregation.
Target sequence in this assay (P07237 whole entry): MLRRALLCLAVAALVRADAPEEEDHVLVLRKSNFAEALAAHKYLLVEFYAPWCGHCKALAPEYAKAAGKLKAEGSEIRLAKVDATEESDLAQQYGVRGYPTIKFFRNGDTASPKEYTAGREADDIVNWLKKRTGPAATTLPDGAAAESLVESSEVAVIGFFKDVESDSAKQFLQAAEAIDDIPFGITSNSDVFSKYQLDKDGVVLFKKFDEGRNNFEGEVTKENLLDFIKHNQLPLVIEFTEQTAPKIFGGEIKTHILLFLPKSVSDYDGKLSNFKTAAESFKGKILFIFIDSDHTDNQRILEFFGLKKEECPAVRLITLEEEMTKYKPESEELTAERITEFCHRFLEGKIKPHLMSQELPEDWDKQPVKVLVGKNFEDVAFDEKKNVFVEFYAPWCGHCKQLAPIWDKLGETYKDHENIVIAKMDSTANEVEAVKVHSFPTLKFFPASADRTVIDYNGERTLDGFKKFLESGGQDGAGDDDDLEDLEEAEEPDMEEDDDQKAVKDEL
Experiment [2] relates to U-87 MG. Briefly: Inhibition of colony formation in human U87MG cells assessed as combination index at 1 to 30 uM measured after 24 hrs in presence of arsenic trioxide by crystal violet staining based assay. The class given is functional, U-87MG ATCC.
Experiment [3] can be described thus: Cytotoxicity against human NU04 cells assessed as inhibition of cell growth measured after 72 hrs by MTT assay. The class given is functional, cell-based. As to conditions: Homo sapiens, 72 h; read-out: IC50. In short, it runs like this: (§1)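 A172 and NU04 cells were seeded at 4000 cells/well and U87MG at 5000 cells/well, incubated overnight at 37 °C, 5% CO2, then exposed to compound or vehicle for 72 h. MTT (3 mg/mL) was added for 4 h, formazan was dissolved in DMSO, and absorbance was read at 570 nm. IC50 came from nonlinear regression; mean ± SD of at least three experiments.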

Experiment [4] concerns U-87 MG. Briefly: Cytotoxicity against human U87MG cells assessed as inhibition of cell growth measured after 72 hrs by MTT assay. The class given is functional, cell-based, U-87MG ATCC. As to conditions: Homo sapiens, U-87 MG, 72 h; read-out: IC50. In short, it runs like this: as §1
(Tetrazolium dyes change colour on reduction, which living cells bring about.)

Experiment [5] deals with A 172. Briefly: Cytotoxicity against human A172 cells assessed as inhibition of cell growth measured after 72 hrs by MTT assay. In kind it is functional, cell-based. As to conditions: Homo sapiens, A 172, 72 h; read-out: IC50. Put shortly:
as §1

The subject of experiment [6] is U-87 MG. Briefly: Cytotoxicity against human U87MG cells assessed as inhibition of cell proliferation at <IC50 treated for 24 hrs, measured after 10 days by colony formation assay relative to control.
The nature of experiment [7]: Therapeutic ratio of IC50 for HFF1 cells to IC50 for human NU04 cells. Put shortly:
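Ratio of two growth-inhibition IC50s, HFF-1 normal human fibroblasts over NU04 glioma cells. Cells were grown as monolayers at 37 °C in 5% CO2, with NU04 seeded at 4000 cells/well. After overnight attachment, cells were exposed to compound or vehicle for 72 h. MTT (3 mg/mL) was added for 4 h, and formazan dissolved in DMSO was read at 570 nm. IC50s came from nonlinear regression of log concentration-response curves, with at least three independent experiments.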

Experiment [8] relates to A 172. The experiment in a line: Induction of endoplasmic reticulum stress in human A172 cells assessed as increase in GRP78 expression at 20 uM measured after 24 hrs by Western blot analysis. The class given is functional, cell-based.
A further experiment relates to HFF-1. Briefly: Cytotoxicity against HFF1 cells assessed as inhibition of cell growth measured after 72 hrs by MTT assay. The class given is cell-based. As to conditions: Homo sapiens, HFF-1, 72 h. In short, it runs like this: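 Cells grown as monolayers at 37 °C, 5% CO2, seeded and left overnight, then exposed to drug or vehicle for 72 h. MTT (20 μL of 3 mg/mL) added for 4 h, supernatant removed, formazan dissolved in DMSO, absorbance read at 570 nm. IC50 from nonlinear regression of log concentration–response curves; at least three independent experiments.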

For experiment [9], the target named is Eukaryotic translation initiation factor 2 subunit 1 (Homo sapiens) (UniProt P05198). Briefly: Induction of EIF2alpha phosphorylation in human A172 cells at 20 uM measured after 2 hrs by Western blot analysis. The class given is cell-based. (In general: In western blotting, separated proteins are transferred to a membrane and probed.)
Experiment [10] has as its target T1, Protein disulfide-isomerase. Briefly: Binding affinity to recombinant human N-terminal His-tagged PDI expressed in Escherichia coli BL21 (DE3) pLysS assessed as change in melting temperature at 100 uM by ROX dye based thermal shift assay. In short, it runs like this: (§2)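 Purified wild-type, C53S/C397S or H256A PDI at 0.5 mg/mL in 50 mM Tris, pH 7.0, with or without 100 μM compound, was mixed with ROX dye in a 20 µL well. DMSO (5% in buffer) was the control. Samples were heated 25–99 °C at 1 °C/min, and the Boltzmann melting temperature shift versus DMSO was reported. Mean ± SD of three experiments.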
Target sequence in this assay (P07237 18-508 limits assumed): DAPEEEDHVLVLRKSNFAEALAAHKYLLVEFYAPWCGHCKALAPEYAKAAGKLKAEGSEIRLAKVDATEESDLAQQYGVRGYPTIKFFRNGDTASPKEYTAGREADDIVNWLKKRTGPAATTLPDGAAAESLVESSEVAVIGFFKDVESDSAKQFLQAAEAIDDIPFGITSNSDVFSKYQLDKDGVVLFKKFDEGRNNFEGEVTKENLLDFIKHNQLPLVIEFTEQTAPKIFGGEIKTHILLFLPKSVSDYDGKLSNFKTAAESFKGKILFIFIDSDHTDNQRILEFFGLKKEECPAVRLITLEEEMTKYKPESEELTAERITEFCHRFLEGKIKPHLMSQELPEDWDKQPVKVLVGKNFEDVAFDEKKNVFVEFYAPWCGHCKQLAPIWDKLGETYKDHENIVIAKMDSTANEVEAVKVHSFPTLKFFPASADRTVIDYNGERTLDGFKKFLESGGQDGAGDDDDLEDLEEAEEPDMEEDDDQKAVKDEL

Experiment [11] has as its system U-87 MG. The experiment in a line: Effect on PDI expression in human U87MG cells at 20 uM measured after 24 hrs by Western blot analysis. In kind it is functional, cell-based. As to conditions: U-87MG ATCC.
For experiment [12], the system named is U-87 MG. The experiment in a line: Inhibition of colony formation in human U87MG cells […] by crystal violet staining based assay. As to conditions: U-87MG ATCC. In kind it is functional, cell-based. In short, it runs like this: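 Clonogenicity: U87MG cells seeded at 200 cells/well, left overnight, treated 24 h, then medium replaced and cells grown ten days. Stained 30 min with crystal violet, washed, imaged; normalized well intensity from three independent experiments.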

For experiment [13], the system named is U-87 MG. The experiment in a line: Induction of endoplasmic reticulum stress in human U87MG cells assessed as increase in GRP78 expression at 20 uM measured after 24 hrs by Western blot analysis. In kind it is functional, cell-based. Particulars: U-87MG ATCC. In short, it runs like this: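 ER-stress immunoblot: 0.5 x 10^6 U87MG cells/well treated for 24 h with 20 µM analogues, 1 µM PACMA31 or DMSO; tunicamycin 10 µg/mL for 2 or 24 h as positive control. Lysis in Tris/NaCl/Triton/SDS buffer with sonication; 30 µg protein on 10% gels, transferred to PVDF, GRP78 probed, fluorescence imaging.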

Experiment [14] concerns A 172. Briefly: Effect on PDI expression in human A172 cells at 20 uM measured after 24 hrs by Western blot analysis. The class given is functional, cell-based.
Experiment [15] has as its system U-87 MG. Briefly: Effect on MMP2 expression in human U87MG cells at 10 uM measured after 24 hrs by Western blot analysis. The class given is functional, cell-based. Particulars: U-87MG ATCC.
In experiment [16] the target is Focal adhesion kinase 1 (Homo sapiens) (UniProt Q05397). Briefly: Effect on FAK phosphorylation in human U87MG cells at 10 uM measured after 24 hrs by Western blot analysis. The class given is cell-based.
The target of experiment [17] is Eukaryotic translation initiation factor 2 subunit 1 (Homo sapiens) (UniProt P05198). The experiment in a line: Induction of EIF2alpha phosphorylation in human U87MG cells at 20 uM measured after 2 hrs by Western blot analysis. The class given is cell-based. In short, it runs like this:
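eIF2α phosphorylation in U87MG cells after 2 h with 1 µM PACMA31 or 20 µM analogues; tunicamycin 10 µg/mL as comparator. Lysates (Tris/NaCl/Triton/SDS, sonicated) quantified by BCA; 30 µg protein separated on 10% gels, blotted to PVDF, probed for phospho-eIF2α, detected by fluorescence.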

The test system of experiment [18] is U-87 MG. Briefly: Cytotoxicity against human U87MG cells assessed as inhibition of cell proliferation at <IC50 treated for 24 hrs and measured after 10 days by colony formation assay relative to control.
For experiment [19], the system named is Protein disulfide-isomerase (Homo sapiens), P07237 [H256A]. The experiment in a line: Inhibition of recombinant human N-terminal His-tagged PDI H256A mutant expressed in Escherichia coli BL21 (DE3) pLysS at 10 uM assessed as reduction in enzyme-mediated bovine insulin aggregation. In short, it runs like this:
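Insulin reductase assay against H256A PDI: 0.4 μM enzyme preincubated with compounds at 10 μM for 1 h at 37 °C in 100 mM sodium phosphate, 2 mM EDTA, 8 μM DTT, pH 7.0. Then 500 μM DTT and 130 μM bovine insulin added; aggregation read at 620 nm at room temperature. Activity % from OD change at 0 and 80 min, relative to PDI and DTT-only controls; three experiments.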

The test system is the same in experiment [20]. Briefly: Binding affinity to recombinant human N-terminal His-tagged PDI H256A mutant expressed in Escherichia coli BL21 (DE3) pLysS assessed as change in melting temperature at 100 uM by ROX dye based thermal shift assay. Put shortly: as §2
The subject of experiment [21] is A 172. The experiment in a line: Induction of morphological changes in human A172 cells at 40 uM measured after 48 hrs by Giemsa-staining based microscopic analysis. In kind it is functional, cell-based.
Experiment [22] deals with T1, Protein disulfide-isomerase. The experiment in a line: Inhibition of recombinant human N-terminal His-tagged PDI expressed in Escherichia coli BL21 (DE3) pLysS at 100 uM measured after 1 hr by ANS dye based fluorescence spectra analysis. In short, it runs like this:
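ANS spectral scan: PDI incubated with 100 μM compounds or matching DMSO in TBS for 1 h at 37 °C. ANS then added and incubated 20 min at 25 °C in the dark. Fluorescence spectrum recorded with excitation 370 nm, emission 400–700 nm.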
Target sequence in this assay (P07237 18-508 limits assumed): as above

Experiment [23] has as its target Eukaryotic translation initiation factor 2 subunit 1 (Homo sapiens) (UniProt P05198). The experiment in a line: Induction of EIF2alpha phosphorylation in human A172 cells at 10 ug/ml measured after 2 hrs by Western blot analysis. The class given is cell-based.
For experiment [24] the target is unchanged. The experiment in a line: Induction of EIF2alpha phosphorylation in human U87MG cells at 10 ug/ml measured after 2 hrs by Western blot analysis. The class given is cell-based. Put shortly:
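U87MG cells (0.5 x 10^6 per well) exposed to tunicamycin at 10 µg/mL for 2 h. Cells lysed by sonication in Tris/NaCl/Triton X-100/SDS buffer, pH 7.4, and cleared at 13,500×g, 4 °C. Protein was measured by BCA, and 30 µg was run on 10% acrylamide gels and transferred to PVDF. Antibody signal was read by fluorescence imaging.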

The test system of experiment [25] is U-87 MG. Briefly: Cytotoxicity against human U87MG cells assessed as inhibition of cell proliferation at <IC50 measured after 72 hrs by MTT assay relative to control. The class given is functional, U-87MG ATCC.

Eukaryotic translation initiation factor 2 subunit 1 (Homo sapiens), sequence (P05198 whole entry): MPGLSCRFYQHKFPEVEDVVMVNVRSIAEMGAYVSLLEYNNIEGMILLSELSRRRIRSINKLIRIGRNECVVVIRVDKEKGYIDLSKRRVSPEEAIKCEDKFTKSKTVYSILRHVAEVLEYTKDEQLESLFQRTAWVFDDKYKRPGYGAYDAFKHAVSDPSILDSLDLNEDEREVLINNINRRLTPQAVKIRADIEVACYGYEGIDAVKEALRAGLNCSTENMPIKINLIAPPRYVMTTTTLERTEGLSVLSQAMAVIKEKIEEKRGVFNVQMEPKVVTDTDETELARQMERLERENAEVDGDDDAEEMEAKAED
Protein disulfide-isomerase (Homo sapiens), P07237 [H256A], sequence (P07237 whole entry H256A): as the sequence (P07237 whole entry) above, with H256A counted along it
Focal adhesion kinase 1 (Homo sapiens), sequence (Q05397 2-1052 limits assumed): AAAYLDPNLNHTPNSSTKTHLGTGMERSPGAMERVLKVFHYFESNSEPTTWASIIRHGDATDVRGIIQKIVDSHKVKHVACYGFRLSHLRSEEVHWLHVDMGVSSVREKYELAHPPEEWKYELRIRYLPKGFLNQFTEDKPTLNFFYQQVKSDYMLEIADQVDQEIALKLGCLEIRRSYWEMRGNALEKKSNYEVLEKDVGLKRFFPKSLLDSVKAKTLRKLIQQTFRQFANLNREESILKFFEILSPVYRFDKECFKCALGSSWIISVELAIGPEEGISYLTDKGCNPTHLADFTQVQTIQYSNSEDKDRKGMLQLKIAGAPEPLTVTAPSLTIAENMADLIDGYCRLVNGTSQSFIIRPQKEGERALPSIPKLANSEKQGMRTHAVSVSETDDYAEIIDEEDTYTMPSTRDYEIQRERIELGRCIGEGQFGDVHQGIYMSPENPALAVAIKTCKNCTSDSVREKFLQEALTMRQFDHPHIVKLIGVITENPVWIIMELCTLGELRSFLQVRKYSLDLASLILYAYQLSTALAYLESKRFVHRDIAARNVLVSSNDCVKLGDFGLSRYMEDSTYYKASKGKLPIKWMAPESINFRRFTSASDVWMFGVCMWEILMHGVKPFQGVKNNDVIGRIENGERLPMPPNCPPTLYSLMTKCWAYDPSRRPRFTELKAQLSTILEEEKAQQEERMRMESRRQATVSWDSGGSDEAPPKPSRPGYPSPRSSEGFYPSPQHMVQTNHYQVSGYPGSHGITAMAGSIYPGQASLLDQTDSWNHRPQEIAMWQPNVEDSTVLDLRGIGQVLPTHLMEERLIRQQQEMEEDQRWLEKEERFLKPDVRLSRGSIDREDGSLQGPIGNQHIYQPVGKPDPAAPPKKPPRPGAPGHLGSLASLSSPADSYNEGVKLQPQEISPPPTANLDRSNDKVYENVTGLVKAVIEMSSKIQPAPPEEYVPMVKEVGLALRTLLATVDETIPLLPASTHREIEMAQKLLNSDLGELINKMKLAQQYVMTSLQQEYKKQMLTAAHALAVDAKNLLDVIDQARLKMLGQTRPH

`CN(C)S(=O)(=O)c1ccc(C(=O)/C=C/c2cccc(C#N)c2)cc1`: the concentration for half-maximal inhibition (IC50) in [1] is 6.23 µM. In addition, in the experiment on U-87 MG [2], the CI is under 1.

On to `N#Cc1cccc(/C=C/C(=O)c2ccc(O)c(F)c2)c1`, for which the IC50 came out at 9.8 µM in experiment [3], 29.1 µM in the experiment on U-87 MG [4], 21.9 µM with A 172 [5] and 1.14 µM in experiment [1]. For the same molecule, in the experiment with U-87 MG [6], the “inhibition (INH)” value is on record as over 50%.

Turning to `O=C(/C=C/c1ccc(-c2ccncc2)cc1)c1cccc(O)c1`, the “Ratio IC50” value in experiment [7] stood at 8.39. Moreover, the outcome (in the experiment with A 172 [8]; in experiment [9]; with U-87 MG [13]; in experiment [17]) was Active. The IC50 amounted to 31.8 µM with HFF-1; 3.8 µM in [3]; 24.9 µM in the experiment with U-87 MG [4]; 11.3 µM with A 172 [5]; 0.21 µM in experiment [1]. The shift in melting temperature (ΔTm) in experiment [10] was determined as 0.34 °C. Moreover, the result (in the experiment on U-87 MG [11]; with A 172 [14]; in the experiment with U-87 MG [15]; in experiment [16]) was inactive. Moreover, the inhibition entry in the experiment with U-87 MG [12] was “Dose-dependent effect”. Moreover, in the experiment on U-87 MG [18], the “inhibition (INH)” value is given as over 50%. Besides, the inhibition result in experiment [19] is “inactive”.

For the molecule `C[C@]12CC[C@@H]3c4ccc(O)cc4CC[C@H]3[C@@H]1CC[C@@H]2O`, the outcome in experiment [20] was inactive.

In the case of `N#Cc1cccc(/C=C/C(=O)c2ccc(S(N)(=O)=O)cc2)c1`, the half-inhibitory concentration (IC50) in experiment [1] worked out at 6.64 µM. The CI in the experiment with U-87 MG [2] was under 1.

As to `COc1ccc(C(=O)/C=C/c2cccc(C#N)c2)cc1`, the result with A 172 [21] was inactive. In experiment [10], the ΔTm is -0.24 °C. In addition, in experiment [1], the IC50 is over 500 µM. Moreover, the inhibition entry in experiment [22] is “inactive”.

For the molecule `N#Cc1cccc(/C=C/C(=O)c2ccc(F)c(O)c2)c1`, the 50% inhibitory concentration (IC50) in [3] amounted to 10.6 µM; in the experiment on U-87 MG [4], 22.9 µM; with A 172 [5], 16.8 µM; in experiment [1] it was 1.15 µM. In the experiment on U-87 MG [6], the “inhibition (INH)” value was over 50%.

As to `CCCCCCCCCCCCC/C=C/C(=O)N[C@H]1[C@H](O[C@H]2O[C@H](CO)[C@@H](O)[C@H](O)[C@H]2NC(C)=O)O[C@H](C[C@@H](O)[C@H]2O[C@@H](n3ccc(=O)[nH]c3=O)[C@H](O)[C@@H]2O)[C@H](O)[C@@H]1O`, the result in experiment [23] and in experiment [24] was Active.

As for `CCN(CC)S(=O)(=O)c1ccc(C(=O)/C=C/c2cccc(C#N)c2)cc1`, the half-maximal inhibitory concentration (IC50) in [3] worked out at 19.9 µM; with U-87 MG [4], 17.7 µM; in the experiment on A 172 [5] it was 26.4 µM; in experiment [1] it was 1.23 µM. The “inhibition (INH)” value in the experiment on U-87 MG [25] is reported as over 50%. The CI in the experiment with U-87 MG [2] was under 1.
